Source: article PMC4535690 (Angewandte Chemie (International ed. in English), 2015)
Where a SMILES comes first, the peptide text is derived from it. The star is where a group is joined. Acetyl(thymin-1-yl) = Cc1cn(CC(=O)*)c(=O)[nH]c1=O; Adenin9ylacetyl = Nc1ncnc2c1ncn2CC(=O)*

Experiments:
PC12 cells = test: Biocompatibility; type: cell-based; conditions: 7 days incubation (Figures S10, S11 and S12)
Summary of the method: (§1)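 Nucleopeptides were tested singly and as two-component heterodimer mixtures. HeLa cells (24 h doubling time) were incubated for 3 days, and PC12 cells (92 h doubling time) for 7 days. Viability was then assessed as a measure of biocompatibility.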

HeLa cells = test: Biocompatibility; type: cell-based; conditions: 3 days incubation, single nucleopeptide (Figures S11 and S12)
Summary of the method: as §1

proteinase K = proteinase K (Parengyodontium album, UniProt P06873); test: Proteolytic stability on incubation with proteinase K; type: in vitro ADME; conditions: single component, 0.2 mg/mL in HEPES buffer pH 7.4; proteinase K 3.2 U/mL; 24 h at 37 °C (Figure 3A; KTTPV Figure S9)
Chain of proteinase K (P06873 106-384, species assumed): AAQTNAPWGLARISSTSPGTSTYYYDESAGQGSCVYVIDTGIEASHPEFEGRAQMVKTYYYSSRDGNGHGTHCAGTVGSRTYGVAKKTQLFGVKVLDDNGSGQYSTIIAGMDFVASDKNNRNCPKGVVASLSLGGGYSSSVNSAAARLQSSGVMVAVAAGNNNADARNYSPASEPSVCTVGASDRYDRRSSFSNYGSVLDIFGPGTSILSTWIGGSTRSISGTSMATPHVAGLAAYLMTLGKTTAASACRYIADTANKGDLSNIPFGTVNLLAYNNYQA

| Compound | Toxicity / inhibition of proliferation of PC12 cells (PC12 cells) | Toxicity to HeLa cells (HeLa cells) | Compound remained after incubating with proteinase K (proteinase K) |
| --- | --- | --- | --- |
| Cc1cn(CC(=O)N[C@@H](CCCCN)C(=O)N[C@H](C(=O)N[C@H](C(=O)N2CCC[C@H]2C(=O)N[C@H](C(=O)O)C(C)C)[C@@H](C)O)[C@@H](C)O)c(=O)[nH]c1=O [compound 1] ({Acetyl(thymin-1-yl)}-KTTPV-OH; N-terminus and C-terminus assumed) | no toxicity | no toxicity |  |
| CC(C)[C@H](NC(=O)[C@@H]1CCCN1C(=O)[C@@H](NC(=O)[C@@H](NC(=O)[C@H](CCCCN)NC(=O)Cn1cnc2c(N)ncnc21)[C@@H](C)O)[C@@H](C)O)C(=O)O [compound 2] (Adenin9ylacetyl-KTTPV-OH; N-terminus and C-terminus assumed) | no toxicity | no toxicity |  |
| LGFNI [compound 3] | no toxicity | no toxicity | hydrolyzes completely |
